Measurements of several laboratories.
Protocols differ between the studies behind these lines.

SMILES | assay | test system | setting | endpoint | result
NS(=O)(=O)c1ccc(Cc2c(-c3cccc(-c4ccccc4)c3)nn(-c3nc(C(=O)O)cs3)c2C2CC2)cc1 | – | male CD-1 mouse, plasma | oral, 50 mg/kg | bioavailability | ~50%
CCN(CC)CCCC[C@H](NC(=O)[C@H](CC(C)C)NC(=O)[C@H](C)NC(=O)[C@H](Cc1ccccc1)NC(=O)c1ccc(C(C)(C)C)cc1)C(=O)N[C@@H](CO)C(=O)OC | – | male Swiss mouse, plasma | intraperitoneal, 10 mg/kg | bioavailability | 25%
CSc1sc(C)cc1-c1nsc(=O)o1 | chemical stability | culture medium | – | half-life | 110 min
O=C(Nc1nccs1)C(c1cc(F)ccc1O)N1Cc2ccc(-c3ccc(N4CCNCC4)cc3)cc2C1=O (centres unmarked) | – | mouse, plasma | oral, 20 mg/kg | bioavailability | 3%
COc1ncccc1-c1cnn2ccc(N3CCN(C(=O)OC(C)C)CC3)nc12 | – | mouse, plasma | oral, 10 mg/kg | bioavailability | ~100%
C[C@]12CC[C@H](n3ccnc3)CC1=CC[C@@H]1[C@@H]2CC[C@]2(C)C(n3cnc4ccccc43)=CC[C@@H]12.Cl | – | male CD-1 mouse, plasma | intravenous, 1 mg/kg | AUC(0-t) | 2040 ng·h/mL
Cc1cc(C)nc(Nc2ncc(C(=O)NCCc3c(C)[nH]c4ccccc34)cn2)c1 | metabolic stability | rat, liver microsomes | 1 µM | half-life | 3.8 min
O=C(NC1CCCCC1)Oc1ccc2ccccc2c1 | metabolic stability | male Wistar rat, liver S9 | 1 µM, pH 7.4 | half-life | 5 min
Cc1cc(-c2nsc(=O)o2)c(S(C)(=O)=O)s1 | chemical stability | culture medium | – | half-life | 13.5 min
O=C(NC1CCCCC1)Oc1ccc(-c2ccccc2)cc1 | metabolic stability | male Wistar rat, liver S9 | 1 µM, pH 7.4 | half-life | 19 min
CCC[C@@](N)(CO)CCc1ccc(OCCCCCC(C)C)cc1 | – | mouse, plasma | intravenous, 5 mg/kg | AUC(0-t) | 0.714 µM·h
